How the values were obtained:
Assay type in all cases: functional
[1] = tested on: Digitaria sanguinalis; experiment: Pre-emergence herbicidal activity against Digitaria sanguinalis (hairy crabgrass) assessed as growth inhibition at 75 g.a.i./ha applied 24 hr after seeds were sown measured after 15 days; settings: read-out: GI
Summary of the method: (§1)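 Weeds sown 5 mm deep in pots of greenhouse clay soil (pH 6.5, 37.5% clay, CEC 12.9 cmol/kg) and grown at 22-25 °C. Water-diluted formulation was applied pre-emergence 24 h after sowing. Untreated and DMF solvent controls were included. Growth inhibition was visually rated in % against untreated controls after 15 days, as the mean of triplicates.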

[2] = tested on: Echinochloa crus-galli; experiment: Pre-emergence herbicidal activity against Echinochloa crus-galli (barnyard grass) assessed as growth inhibition at 75 g.a.i./ha applied 24 hr after seeds were sown measured after 15 days; settings: read-out: GI; summary of the method: as §1
[3] = tested on: Amaranthus; experiment: Post-emergence herbicidal activity against Amaranthus ascendens assessed as growth inhibition at 75 g.a.i./ha applied at two-leaf stage measured after 15 days; settings: 360 h, read-out: GI
Summary of the method: (§2)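 Pot-grown weeds sown 5 mm deep in greenhouse clay soil (pH 6.5, 1.7% organic matter, CEC 12.9 cmol/kg) at 22-25 °C. Stock diluted with water and sprayed post-emergence: dicots at 2-leaf stage, monocots at 1-leaf stage. Untreated and DMF solvent controls were included. % growth inhibition was scored visually versus untreated controls after 15 days. Triplicates averaged.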

[4] = tested on: Setaria viridis; experiment: Post-emergence herbicidal activity against Setaria viridis (green foxtail) assessed as growth inhibition at 75 g.a.i./ha applied at one-leaf stage measured after 15 days; settings: 360 h, read-out: GI; summary of the method: as §2
[5] = tested on: Chenopodium album; experiment: Post-emergence herbicidal activity against Chenopodium album assessed as growth inhibition at 75 g.a.i./ha applied at two-leaf stage measured after 15 days; settings: 360 h, read-out: GI; summary of the method: as §2
[6] = tested on: Abutilon theophrasti; experiment: Post-emergence herbicidal activity against Abutilon theophrasti (velvetleaf) assessed as growth inhibition at 75 g.a.i./ha applied at two-leaf stage measured after 15 days; settings: 360 h, read-out: GI; summary of the method: as §2
[7] = tested on: Setaria viridis; experiment: Pre-emergence herbicidal activity against Setaria viridis (green foxtail) assessed as growth inhibition at 75 g.a.i./ha applied 24 hr after seeds were sown measured after 15 days; settings: read-out: GI
Summary of the method: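 Preliminary pre-emergence screen at a single rate of 75 g a.i./ha. Stock diluted with water and sprayed on greenhouse pots 24 h after seeds were sown 5 mm deep in clay soil (pH 6.5, 1.7% organic matter); grown at 22-25 °C. Untreated and DMF solvent controls included; triplicate. Visual % growth inhibition vs untreated after 15 days, averaged and banded (>80% top band).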

[8] = tested on: Digitaria sanguinalis; experiment: Post-emergence herbicidal activity against Digitaria sanguinalis (hairy crabgrass) assessed as growth inhibition at 75 g.a.i./ha applied at one-leaf stage measured after 15 days; settings: 360 h, read-out: GI; summary of the method: as §2
[9] = tested on: Echinochloa crus-galli; experiment: Post-emergence herbicidal activity against Echinochloa crus-galli (barnyard grass) assessed as growth inhibition at 75 g.a.i./ha applied at one-leaf stage measured after 15 days; settings: 360 h, read-out: GI; summary of the method: as §2
[10] = tested on: Amaranthus; experiment: Pre-emergence herbicidal activity against Amaranthus ascendens assessed as growth inhibition at 75 g.a.i./ha applied 24 hr after seeds were sown measured after 15 days; settings: read-out: GI; summary of the method: as §1
[11] = tested on: Abutilon theophrasti; experiment: Pre-emergence herbicidal activity against Abutilon theophrasti (velvetleaf) assessed as growth inhibition at 75 g.a.i./ha applied 24 hr after seeds were sown measured after 15 days; settings: read-out: GI; summary of the method: as §1
[12] = tested on: Chenopodium album; experiment: Pre-emergence herbicidal activity against Chenopodium album assessed as growth inhibition at 75 g.a.i./ha applied 24 hr after seeds were sown measured after 15 days; settings: read-out: GI; summary of the method: as §1

| Structure (SMILES) | inhibition of growth at 75 g/ha [1] [%] | inhibition of growth at 75 g/ha [2] [%] | inhibition of growth at 75 g/ha [3] [%] | inhibition of growth at 75 g/ha [4] [%] | inhibition of growth at 75 g/ha [5] [%] | inhibition of growth at 75 g/ha [6] [%] | inhibition of growth at 75 g/ha [7] [%] | inhibition of growth at 75 g/ha [8] [%] | inhibition of growth at 75 g/ha [9] [%] | inhibition of growth at 75 g/ha [10] [%] | inhibition of growth at 75 g/ha [11] [%] | inhibition of growth at 75 g/ha [12] [%] |
| --- | --- | --- | --- | --- | --- | --- | --- | --- | --- | --- | --- | --- |
| CCOC(=O)C(c1ccccc1)N1C(=O)C(C)Oc2cc(F)c(N3C(=O)C4=C(CCCC4)C3=O)cc21 (configuration not stated) | > 80 | > 80 | > 80 | 50 | > 80 | > 80 | > 80 | 50 | < 50 | 50 | 50 | 50 |
| CCOC(=O)CN1C(=O)COc2cc(N3C(=O)c4ccc(C)cc4C3=O)c(F)cc21 | < 50 | < 50 | < 50 | < 50 | < 50 | < 50 | < 50 | < 50 | < 50 | < 50 | < 50 | < 50 |
| COC(=O)C(C)N1C(=O)COc2cc(F)c(N3C(=O)c4ccccc4C3=O)cc21 (configuration not stated) | < 50 | < 50 | > 80 | 50 | > 80 | > 80 | < 50 | 50 | 50 | < 50 | < 50 | < 50 |
| CCOC(=O)C(C)N1C(=O)COc2cc(F)c(N3C(=O)c4ccc([N+](=O)[O-])cc4C3=O)cc21 (configuration not stated) | < 50 | < 50 | < 50 | < 50 | < 50 | < 50 | < 50 | < 50 | < 50 | < 50 | < 50 | 50 |
| CCOC(=O)CN1C(=O)COc2cc(F)c(N3C(=O)c4cc(Cl)c(Cl)cc4C3=O)cc21 | < 50 | < 50 | 50 | < 50 | 50 | 50 | < 50 | < 50 | < 50 | < 50 | < 50 | < 50 |
| CCOC(=O)CN1C(=O)COc2cc(N3C(=O)c4ccccc4C3=O)c(F)cc21 | < 50 | < 50 | < 50 | < 50 | < 50 | < 50 | < 50 | < 50 | < 50 | < 50 | < 50 | < 50 |
| CCOC(=O)C(C)(C)N1C(=O)C(C)Oc2cc(F)c(N3C(=O)C4=C(CCCC4)C3=O)cc21 (configuration not stated) | < 50 | < 50 | > 80 | 50 | > 80 | > 80 | < 50 | 50 | 50 | 50 | < 50 | < 50 |
| CCOC(=O)C(C)N1C(=O)COc2cc(F)c(N3C(=O)c4ccc(C)cc4C3=O)cc21 (configuration not stated) | < 50 | < 50 | < 50 | < 50 | < 50 | > 80 | < 50 | < 50 | < 50 | < 50 | < 50 | 50 |
| CCC(C(=O)OC)N1C(=O)COc2cc(F)c(N3C(=O)C4=C(CCCC4)C3=O)cc21 (configuration not stated) | < 50 | < 50 | > 80 | 50 | > 80 | > 80 | < 50 | 50 | < 50 | < 50 | < 50 | < 50 |
| CCOC(=O)C(CC)N1C(=O)COc2cc(F)c(N3C(=O)C4=C(CCCC4)C3=O)cc21 (configuration not stated) | 50 | 50 | > 80 | 50 | > 80 | > 80 | 50 | 50 | 50 | 50 | > 80 | 50 |
| CCOC(=O)CN1C(=O)C(C)Oc2cc(F)c(N3C(=O)C4=C(CCCC4)C3=O)cc21 (configuration not stated) | < 50 | < 50 | > 80 | < 50 | > 80 | > 80 | < 50 | < 50 | < 50 | > 80 | > 80 | > 80 |
| COC(=O)CN1C(=O)C(C)Oc2cc(F)c(N3C(=O)C4=C(CCCC4)C3=O)cc21 (configuration not stated) | < 50 | < 50 | > 80 | 50 | > 80 | > 80 | < 50 | 50 | < 50 | > 80 | > 80 | > 80 |
| CCOC(=O)CN1C(=O)COc2cc(N3C(=O)c4cc(Cl)c(Cl)cc4C3=O)c(F)cc21 | < 50 | < 50 | < 50 | < 50 | < 50 | < 50 | < 50 | < 50 | < 50 | < 50 | < 50 | < 50 |
| CCOC(=O)CN1C(=O)COc2cc(F)c(N3C(=O)c4ccc(C)cc4C3=O)cc21 | < 50 | < 50 | 50 | < 50 | 50 | 50 | < 50 | < 50 | < 50 | < 50 | < 50 | < 50 |
| CCOC(=O)CN1C(=O)COc2cc(F)c(N3C(=O)c4ccc([N+](=O)[O-])cc4C3=O)cc21 | < 50 | < 50 | 50 | < 50 | 50 | 50 | < 50 | < 50 | < 50 | < 50 | < 50 | < 50 |
| CCOC(=O)C(C)N1C(=O)COc2cc(F)c(N3C(=O)c4cc(Cl)c(Cl)cc4C3=O)cc21 (configuration not stated) | < 50 | < 50 | < 50 | < 50 | 50 | < 50 | < 50 | < 50 | < 50 | < 50 | < 50 | < 50 |

Reference: ChEMBL document CHEMBL3045743, “Synthesis and herbicidal activity of isoindoline-1,3-dione substituted benzoxazinone derivatives containing a carboxylic ester group” (J Agric Food Chem, 2009)
